Data taken from publication PMC3985442 (The Journal of Organic Chemistry, 2014).
Like-named read-outs stand apart in the source and are kept apart here.

What was measured:
[1] = biological target: T1, His-Ste14p (yeast Icmt) (Saccharomyces cerevisiae, UniProt P32584); format: biochemical; settings: pH 7.5, 30 °C; for Vmax: pmol of methyl groups transferred to substrate; for Vmax / Km: crude membrane preparations, 20 μM [14C]SAM, 100 mM Tris-HCl, 30 min, liquid scintillation counting; for Km: read-out: Km(app), apparent values (single SAM concentration, membrane suspension); for Vmax/Km: catalytic efficiency, from Vmax and apparent Km, crude membranes
T1 sequence (P32584 1-239): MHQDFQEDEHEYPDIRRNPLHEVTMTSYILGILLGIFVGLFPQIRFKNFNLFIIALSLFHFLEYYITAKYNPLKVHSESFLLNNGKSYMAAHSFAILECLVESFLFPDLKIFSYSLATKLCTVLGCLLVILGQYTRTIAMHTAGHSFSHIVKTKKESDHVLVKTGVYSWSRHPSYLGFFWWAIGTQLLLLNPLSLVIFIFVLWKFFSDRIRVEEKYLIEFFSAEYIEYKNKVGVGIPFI
Outline: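 Membranes from yeast strain CH2704 overexpressing His-Ste14p: 100 000g pellet resuspended in 10 mM Tris-HCl pH 7.5, stored at −80 °C. Reaction: membranes plus substrate, 20 μM [14C]SAM (50–60 mCi/mmol), 100 mM Tris-HCl pH 7.5, 30 °C for 30 min. Stopped with 1 M NaOH/1% SDS; base-labile [14C]methyl diffused onto filter over scintillant, rt for 2.5 h, then counted. Km apparent: single SAM level, peptide partitions into membranes.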

[2] = test system: His-Ste14p (crude membranes); format: binding, Saccharomyces cerevisiae; settings: 16 in competition with 17, 5 to 200 μM
Outline: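 Crude membranes (100 μg) from a Δste14 yeast strain overexpressing His-Ste14p, in 10 mM Tris-HCl pH 7.5, preincubated with increasing competitor peptide; diazirine photoprobe then added, 4 °C for 5 min. Irradiated at 365 nm, 30 min on ice. Solubilized in RIPA/10% SDS; neutravidin-agarose pulldown 2 h at 4 °C, three washes, eluted in SDS sample buffer at 65 °C for 30 min. 12% SDS-PAGE, α-Ste14p immunoblot (1:500).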

[3] = biological target: T1, His-Ste14p (yeast Icmt); settings: cited from earlier work

Row | Vmax [1] [pmol min^–1 mg^–1] | Compound | Km [1] [µM] | site of photolabeling, inferred from competition [2] | Vmax/Km [1] [pmol min^–1 mg^–1 μM^–1] | Vmax ([1]; listed as diazirine-containing peptide) [pmol min^–1 mg^–1] | Vmax/Km ([3]; catalytic efficiency, previously reported) [pmol min^–1 mg^–1 μM^–1] | Vmax ([3]; pmol of methyl groups transferred to substrate, previously reported) [pmol min^–1 mg^–1] | Km ([3]; read-out: Km(app), apparent values, previously reported) [µM]
1 | 217 ± 3 | Biotin-Peg4-K(5-Fam)YIIKGVFWDPAC(C5-m-BP)-OH [compound 19] | 27.8 ± 1 | – | – | – | – | – | –
2 | – | CC(=O)N[C@@H](CSC/C=C(\C)CC/C=C(\C)CCC=C(C)C)C(=O)O [AFC, N-acetyl-S-farnesyl-L-cysteine] | – | – | – | – | 54 | 870 ± 15 | 15.9 ± 0.9
3 | 1919 ± 30 | Biotin-Peg4-YIIKGVFWDPAC(Fr)-OH [compound 17] | – | – | 157 | – | – | – | –

Row | Compound | Vmax [1] [pmol min^–1 mg^–1] | Km [1] [µM] | site of photolabeling, inferred from competition [2] | Vmax/Km [1] [pmol min^–1 mg^–1 μM^–1] | Vmax ([1]; listed as diazirine-containing peptide) [pmol min^–1 mg^–1] | Vmax/Km ([3]; catalytic efficiency, previously reported) [pmol min^–1 mg^–1 μM^–1] | Vmax ([3]; pmol of methyl groups transferred to substrate, previously reported) [pmol min^–1 mg^–1] | Km ([3]; read-out: Km(app), apparent values, previously reported) [µM]
4 | Biotin-Peg4-K(5-Fam)YIIKGVFWDPAC(C10-Diazirine)-OH [compound 16] | 947 ± 4 | 6.6 ± 0.2 | labeling the substrate binding site of His-Ste14p | 143 | 947 | – | – | –
